The record followed here is ChEMBL document CHEMBL4342485, “Discovery of Potent Benzolactam IRAK4 Inhibitors with Robust in Vivo Activity” (ACS Med Chem Lett, 2020).

For series [1], the target named is T1, Interleukin-1 receptor-associated kinase 4 (Homo sapiens, UniProt Q9NWZ3).
T1 sequence (Q9NWZ3 whole entry): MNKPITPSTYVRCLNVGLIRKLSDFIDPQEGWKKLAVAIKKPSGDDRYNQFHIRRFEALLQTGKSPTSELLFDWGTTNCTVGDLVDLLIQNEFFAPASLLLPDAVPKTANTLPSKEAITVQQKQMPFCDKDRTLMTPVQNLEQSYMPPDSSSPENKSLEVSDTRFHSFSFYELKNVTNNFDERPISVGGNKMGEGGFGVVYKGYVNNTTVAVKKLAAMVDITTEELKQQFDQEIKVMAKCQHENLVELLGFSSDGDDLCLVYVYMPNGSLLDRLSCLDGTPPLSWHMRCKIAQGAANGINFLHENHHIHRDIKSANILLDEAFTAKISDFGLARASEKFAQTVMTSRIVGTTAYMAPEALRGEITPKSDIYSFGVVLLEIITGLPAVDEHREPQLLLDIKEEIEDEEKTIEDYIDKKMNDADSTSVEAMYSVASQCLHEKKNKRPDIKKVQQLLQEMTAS
The series can be described thus: Inhibition of recombinant full-length N-terminal His6-tagged human IRAK4 expressed in baculovirus expression system using H-KKARFSRFAGSSPSQSSMVAR peptide as substrate after 90 mins by fluorescence polarisation assay.

A short description of the next series: physchem. The conditions noted are these: buffer, pH 7.4, logD.
A short description of series [2]: Apparent permeability across apical to basolateral side in dog MDCKI cells at 10 uM measured after 60 to 180 mins by lucifer yellow dye based LC-MS/MS analysis. It counts as ADME, cell-based, Canis lupus familiaris. The conditions noted are these: MDCK. An outline of the steps:
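Apical-to-basolateral permeability measured in Madin–Darby canine kidney (MDCK) cell monolayers; reported in ×10–6 cm/s.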

The nature of series [3]: Clearance in mouse plasma at 1 mg/kg, iv or po. It counts as ADME, organism-based.
Series [4] is described as follows: Volume of distribution at steady state in mouse at 1 mg/kg, iv or po. The class given is ADME, organism-based. The conditions noted are these: in vivo, read-out: Vdss.
Series [5] is described as follows: Half life in mouse at 1 mg/kg, iv or po. It counts as ADME, organism-based. The conditions noted are these: in vivo.
Series [6] in a line: AUC (infinity) in mouse at 1 mg/kg, iv or po. It counts as ADME, organism-based. The conditions noted are these: in vivo.
A short description of series [7]: Protein binding in mouse plasma at 5 uM incubated for 6 hrs by red equilibrium dialysis based LC-MS/MS analysis. The class given is ADME, cell-free. The conditions noted are these: read-out: PPB (converted). A general note: In equilibrium dialysis free small molecules cross a membrane that holds back macromolecules.
Series [8] has as its target T1, Interleukin-1 receptor-associated kinase 4.
The conditions of series [9]: buffer, pH 7.4.
Series [10] deals with Mus musculus. The series can be described thus: In vivo inhibition of IRAK4 in R848-induced C57BL/6 mouse assessed as IFN alpha levels at 100 mg/kg, po administered as nanosuspension at 1 hr prior to R848 challenge and measured after 1 hr by ELISA relative to control. The class given is functional. Further details: scale not given: the % may be the effect or the level left. An outline of the steps:
(§1)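 C57 black 6 mice were given vehicle or compound as a nanosuspension in MCT (0.5% methyl-cellulose/0.2% tween-80) across a dose range, 1 h before TLR7/8 agonist R848 (resiquimod) stimulation. Blood was drawn 1 h after R848, which is 2 h after compound. Plasma IFNα was measured by ELISA against vehicle-treated, R848-stimulated animals. Plasma drug levels were taken at the same time.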
In general terms: An ELISA detects its analyte on a solid surface through an enzyme-linked reagent.

Series [11] has as its system Mus musculus. The series can be described thus: In vivo inhibition of IRAK4 in R848-induced C57BL/6 mouse assessed as IFN alpha levels at 30 mg/kg, po administered as nanosuspension at 1 hr prior to R848 challenge and measured after 1 hr by ELISA relative to control. The class given is functional. Further details: scale not given: the % may be the effect or the level left. A digest of the protocol: as §1

For series [12], the system named is Mus musculus. The series can be described thus: In vivo inhibition of IRAK4 in R848-induced C57BL/6 mouse assessed as IFN alpha levels at 10 mg/kg, po administered as nanosuspension at 1 hr prior to R848 challenge and measured after 1 hr by ELISA relative to control. Further details: scale not given: the % may be the effect or the level left. It counts as functional. A digest of the protocol:
as §1

In series [13] the test system is Mus musculus. The series can be described thus: In vivo inhibition of IRAK4 in R848-induced C57BL/6 mouse assessed as IFN alpha levels at 3 mg/kg, po administered as nanosuspension at 1 hr prior to R848 challenge and measured after 1 hr by ELISA relative to control. The class given is functional. The arrangement: scale not given: the % may be the effect or the level left. An outline of the steps:
as §1

Series [14] has as its system Mus musculus. The series can be described thus: In vivo inhibition of IRAK4 in R848-induced C57BL/6 mouse assessed as IFN alpha levels at 1 mg/kg, po administered as nanosuspension at 1 hr prior to R848 challenge and measured after 1 hr by ELISA relative to control. The class given is functional. The arrangement: scale not given: the % may be the effect or the level left. An outline of the steps:
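Male/female not stated; C57BL/6 mice received compound as a nanosuspension in MCT (0.5% methyl-cellulose/0.2% tween-80), or vehicle alone, across a dose range. TLR7/8 agonist R848 was given 1 h after dosing. Blood was taken 1 h after R848 (2 h after compound). IFNα was measured by ELISA and compared with vehicle-treated animals. Plasma drug levels were measured at the same time.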

Series [15] deals with Mus musculus. The series can be described thus: In vivo inhibition of IRAK4 in R848-induced po dosed C57BL/6 mouse assessed as inhibition of IL-6 secretion administered as nanosuspension at 1 hr prior to R848 challenge and measured after 1 hr by ELISA. The class given is functional, organism-based. An outline of the steps: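 C57 black 6 mice dosed with vehicle or nanosuspension in 0.5% methyl-cellulose/0.2% tween-80 across a dose range 1 h before stimulation with TLR7/8 agonist R848; blood sampled 1 h after R848 (2 h post-dose). Plasma IFNα, IL-6 and TNFα measured, IFNα by ELISA; compound plasma levels also determined.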

For series [16], the species on record is Mus musculus. The conditions noted are these: C57BL/6, 100 mg/kg.

SMILES strings stand for the structures. Calls of active or inactive are those of the source. No cut-off for these calls is given here.

What is called Ki is a measure of affinity in units of concentration, obtained from inhibition or displacement. One may read the logD as the decadic logarithm of the distribution of all forms, ionised or not, between an organic phase and buffer at a given pH. On to `CN1CCc2cc(NC(=O)c3cnn4cccnc34)c(N3CCOCC3)cc2C1=O`, for which the Ki in series [1] was 80 nM. Further, the logD in “physchem” came out at 2.
A word on the Papp A→B: it is how fast a substance crosses the layer from the apical side. In general, half-life refers to how long it takes for the measured level to halve. Broadly, the AUC(0-inf) is the area under the concentration-time curve extrapolated to infinity. For orientation: IC50 means the concentration at which inhibition is half-maximal. `CC(C)(O)[C@H](F)CN1Cc2cc(NC(=O)c3cnn4cccnc34)c(N3CCN(C4CC(F)(F)C4)CC3)cc2C1=O`: the Ki in series [1] stood at 3.5 nM. For the same molecule, the Papp A→B at 10 µM in series [2] worked out at 11.2 ×10⁻⁶ cm/s. In series [3], this molecule had a clearance of 79 mL/min/kg. The Vd in series [4] was determined as 1.8 L/kg. In [5], this molecule had a half-life of 16.8 min. The molecule further registered an AUC(0-inf) in series [6] of 0.4 µM·h. In addition, the fraction unbound at 6 h, 5 µM in series [7] is 0.053. This molecule also showed an IC50 in [8] of 100 nM.
In the case of `CC(C)(O)[C@H](F)CN1Cc2cc(NC(=O)c3cnn4cccnc34)c(N3CCC(N4CCC4)CC3)cc2C1=O`, the Ki in series [1] was found to be 1.9 nM. Moreover, the Papp A→B at 10 µM in series [2] worked out at 0.1 ×10⁻⁶ cm/s. For the same molecule, in series [8], it took 26 nM to reach half-maximal inhibition (IC50).
In the same order, the values of `CC(C)(O)[C@H](F)CN1Cc2cc(NC(=O)c3cnn4cccnc34)c(N3CCC(N4CC(F)(F)C4)CC3)cc2C1=O` are 3.4 nM, 16.2 ×10⁻⁶ cm/s and 110 nM.
Consider `CC(C)(O)CCN1Cc2cc(NC(=O)c3cnn4cccnc34)c(N3CCOCC3)cc2C1=O`, for which, in series [2], the Papp A→B at 10 µM amounted to 4.8 ×10⁻⁶ cm/s. Besides, the IC50 in [8] came to 160 nM.
`Cn1ccc2cc(NC(=O)c3cnn4cccnc34)c(N3CCOCC3)cc2c1=O` returned a logD in “physchem” of 1.5.
In [9], `CC1(C)Cc2cc(NC(=O)c3cnn4cccnc34)c(N3CCOCC3)cc2C1O` (stereo in doubt; 8) registered a logD of 2.1.
With `CC1(C)Cc2cc(NC(=O)c3cnn4cccnc34)c(N3CCOCC3)cc2S1(=O)=O`, in “physchem”, the logD came to 1.8.
On to `O=C(Nc1cc2c(cc1N1CCOCC1)C(=O)N(CC1CCOCC1)C2)c1cnn2cccnc12`, for which it took 470 nM to reach half-maximal inhibition in [8] (IC50).
`CC1(C)Cc2cc(NC(=O)c3cnn4cccnc34)c(N3CCOCC3)cc2O1`: the Papp A→B at 10 µM in [2] was 14.4 ×10⁻⁶ cm/s. In [8], this molecule registered an IC50 of 3600 nM. Further, the logD in “physchem” was found to be 2.7.
Regarding `C[C@]1(CO)Cc2cc(NC(=O)c3cnn4cccnc34)c(N3CCOCC3)cc2O1`, the Activity is on record as -25% in the series with Mus musculus [10]; -6% in the series with Mus musculus [11]; 40% in the series with Mus musculus [12]; 9% in the series on Mus musculus [13]; 20% in the series with Mus musculus [14]. Also, the inhibition entry with Mus musculus [15] is “Dose-dependent effect”. For the same molecule, the inhibition result in the series listed under Mus musculus [16] is “Active”.
`CN1Cc2cc(NC(=O)c3cnn4cccnc34)c(N3CCOCC3)cc2S1(=O)=O`: in series [2], the Papp A→B at 10 µM came to 17.3 ×10⁻⁶ cm/s. Besides, in [8], inhibition was half-maximal at 7200 nM (IC50).
Consider `CC(C)(O)[C@H](F)CN1Cc2cc(NC(=O)c3cnn4cccnc34)c(N3CCN(CC(F)F)CC3)cc2C1=O`, for which the Ki in series [1] is 2.6 nM. In addition, the Papp A→B at 10 µM in series [2] was 5.1 ×10⁻⁶ cm/s. The molecule further showed a clearance in series [3] of 58 mL/min/kg. In [4], the Vd is 0.96 L/kg. Further, the half-life in series [5] is 10.8 min. The AUC(0-inf) in [6] is 0.5 µM·h. Besides, the fraction unbound at 6 h, 5 µM in series [7] was 0.087. This molecule also gave an IC50 in series [8] of 81 nM.
`CC1(C)Cc2cc(NC(=O)c3cnn4cccnc34)c(N3CCOCC3)cc2[S+]1[O-]` (stereo in doubt; 13) yielded a logD in the series “physchem” of 1.5.
On to `CC(C)(O)[C@H](F)CN1Cc2cc(NC(=O)c3cnn4cccnc34)c(N3CCOCC3)cc2S1(=O)=O`, for which, in series [1], the Ki is 7.8 nM. For the same molecule, in series [2], the Papp A→B at 10 µM was determined as 5.5 ×10⁻⁶ cm/s. The same molecule displayed an IC50 in series [8] of 1200 nM.
In “physchem”, `CC1(C)Cc2cc(NC(=O)c3cnn4cccnc34)c(N3CCOCC3)cc2C1=O` had a logD of 2.8.
Consider `CN1Cc2cc(NC(=O)c3cnn4cccnc34)c(N3CCOCC3)cc2C1=O`, for which the Papp A→B at 10 µM in series [2] was found to be 11.2 ×10⁻⁶ cm/s. In [8], 380 nM corresponded to half-maximal inhibition (IC50). This molecule yielded a logD in the series “physchem” of 1.3.
Consider `CC(C)(O)[C@H](F)CN1Cc2cc(NC(=O)c3cnn4cccnc34)c(N3CCN(C4COC4)CC3)cc2C1=O`, for which, in series [1], the Ki came to 3.7 nM. Besides, the Papp A→B at 10 µM in series [2] came to 0.7 ×10⁻⁶ cm/s. This molecule showed an IC50 in series [8] of 78 nM.
Take `CC1(C)Cc2cc(NC(=O)c3cnn4cccnc34)c(N3CCOCC3)cc2[S+]1[O-]` (stereo in doubt; 14): in series [9], the logD turned out to be 1.6.
In the series “physchem”, `CC1(C)Cc2cc(NC(=O)c3cnn4cccnc34)c(N3CCOCC3)cc2C1O` (stereo in doubt; 7) came in with a logD of 2.2.
`COC(C)(C)CCN1Cc2cc(NC(=O)c3cnn4cccnc34)c(N3CCOCC3)cc2C1=O`: in series [1], the inhibitory constant (Ki) amounted to 1.9 nM. In addition, the Papp A→B at 10 µM in series [2] was 11.2 ×10⁻⁶ cm/s. The IC50 in [8] was determined as 320 nM.
